Common to all, as to assay type: functional, cell-based
Test [1] concerns the target T1, Cysteinyl leukotriene receptor 1 (Homo sapiens) (UniProt Q9Y271).
T1 sequence (whole entry): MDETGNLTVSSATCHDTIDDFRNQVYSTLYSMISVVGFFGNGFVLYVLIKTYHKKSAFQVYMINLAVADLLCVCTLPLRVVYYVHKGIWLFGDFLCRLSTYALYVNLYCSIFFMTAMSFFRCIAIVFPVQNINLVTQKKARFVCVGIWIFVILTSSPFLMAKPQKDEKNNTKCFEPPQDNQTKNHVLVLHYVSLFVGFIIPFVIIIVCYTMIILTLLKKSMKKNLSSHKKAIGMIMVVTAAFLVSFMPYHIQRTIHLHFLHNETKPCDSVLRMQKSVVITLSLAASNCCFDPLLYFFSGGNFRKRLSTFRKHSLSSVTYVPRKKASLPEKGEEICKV
The test is described as follows: Antagonist activity at CysLT1 receptor (unknown origin) expressed in human dU937 cells assessed as reduction in LTD4-induced cytosolic free Ca2+ level at 1 uM after 30 mins by fluorescence assay relative to control.

Test [2] deals with T2, Cysteinyl leukotriene receptor 2 (Homo sapiens) (UniProt Q9NS75).
T2 sequence (whole entry): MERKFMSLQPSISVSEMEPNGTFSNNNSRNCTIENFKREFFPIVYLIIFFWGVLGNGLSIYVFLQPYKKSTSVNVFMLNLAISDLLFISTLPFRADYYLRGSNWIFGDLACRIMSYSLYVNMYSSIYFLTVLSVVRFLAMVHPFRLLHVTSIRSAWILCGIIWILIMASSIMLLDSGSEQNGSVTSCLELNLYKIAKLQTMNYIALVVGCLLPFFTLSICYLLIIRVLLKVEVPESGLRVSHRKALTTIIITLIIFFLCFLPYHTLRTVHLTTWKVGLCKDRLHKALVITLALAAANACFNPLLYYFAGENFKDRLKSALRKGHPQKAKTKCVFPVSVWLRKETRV
The experiment in a line: (§1) Antagonist activity at human recombinant CysLT2 receptor expressed in human HEK293 cells assessed as reduction in LTD4-induced cytosolic free Ca2+ level after 30 mins by fluorescence assay relative to control. In short, it runs like this:
(§2)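 HEK293 cells stably transfected with pcDNA3.1(+)-hCysLT2 were grown at 37 °C in 5% CO2 and plated. After 24 h they were preincubated for 30 min in BSS with or without test compound. Cells were then stimulated with LTD4, with ATP as a positive stimulus. [Ca2+]i fluorescence was read at 37 °C (ex 485/em 525 nm). The response was taken as peak minus basal and expressed as % of BSS-only control.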

The target of test [3] is T3, Cysteinyl leukotriene receptor 2 (Homo sapiens, UniProt Q9NS75).
T3 sequence (Q9NS75 whole entry): T2 sequence (whole entry)
The test is described as §1. In short, it runs like this: as §2

Test [4] has as its target T2, Cysteinyl leukotriene receptor 2 (Homo sapiens). The experiment in a line: Antagonist activity at human recombinant CysLT2 receptor expressed in human HEK293 cells assessed as reduction in LTD4-induced cytosolic free Ca2+ level at 1 uM after 30 mins by fluorescence assay relative to control. A digest of the protocol:
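HEK293 cells stably transfected with pcDNA3.1(+)-hCysLT2 were grown at 37 °C in 5% CO2 and plated. After 24 h they were preincubated for 30 min in BSS with or without test compound. Cells were then stimulated with LTD4, with ATP as a positive stimulus. The response was taken as peak minus basal and expressed as % of BSS-only control.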

pIC50: −log10 of the molar value.

The term inhibition denotes the percentage by which the read-out fell short of the control. Take `CCCCCCCCOc1ccc(/C=C/C(=O)c2ccc(C(=O)O)cc2OCC(=O)O)cc1`: the inhibition in test [1] came to 8.6%.
What is called pIC50 is the negative decadic logarithm of the IC50, by convention in mol/L. Take `O=C(O)COc1ccc(C(=O)O)cc1C(=O)/C=C/c1ccc(OCCCCOc2ccc(Cl)cc2)cc1`: in test [2], the Activity entry was “Dose-dependent effect” and the Imax is 72.8%. Further, the pIC50 in test [3] is 5.12. Also, the inhibition in test [4] worked out at 44%. Moreover, the inhibition in test [1] was 7%.
In the case of `CCCCCCCCCCCCOc1ccc(/C=C/C(=O)c2ccc(C(=O)O)cc2OCC(=O)O)cc1`, in test [1], the inhibition is 10.6%.
Consider `N#CCOc1cc(C(=O)O)ccc1C(=O)/C=C/c1ccc(OCCCCOc2ccc(Cl)cc2)cc1`, for which the inhibition in test [4] turned out to be 10.4%.
For `CCCCCCCCCCCCOc1ccc(/C=C/C(=O)c2cc(C(=O)O)ccc2OCC(=O)O)cc1`, the inhibition in test [1] is 35.7%.
`CCCCCCCCCCCCOc1cccc(/C=C/C(=O)c2cc(C(=O)O)ccc2OCC(=O)O)c1`: in test [2], the Activity result was “Dose-dependent effect” and the Imax was found to be 80.5%. Further, the pIC50 in test [3] is 6.60. Moreover, the inhibition in test [4] came out at 70.5%. The inhibition in test [1] is 4.8%.

The values above are taken from ChEMBL document CHEMBL2413074, “Structure-based drug design using GPCR homology modeling: toward the discovery of novel selective CysLT2 antagonists” (Eur J Med Chem, 2013).
